Data set [1] concerns the target Sigma non-opioid intracellular receptor 1 (Cavia porcellus, UniProt Q60492). The data set can be described thus: Displacement of [3H]-(+)-pnetazocin from sigma1 receptor in guinea pig brain membrane incubated for 150 mins by liquid scintillation counting method. The data set is classed as cell membranes. For orientation: Loss of bound radioactivity is the signal in a displacement assay; it reports binding, not function.

In a further data set the target is Mu-type opioid receptor (Cavia porcellus, UniProt P97266). The data set can be described thus: Displacement of [3H]DAMGO from mu opioid receptor in guinea pig brain membrane incubated for 2.5 hrs by scintillation counting method. Type of data set: cell membranes.
Sequence of Mu-type opioid receptor (P97266 whole entry): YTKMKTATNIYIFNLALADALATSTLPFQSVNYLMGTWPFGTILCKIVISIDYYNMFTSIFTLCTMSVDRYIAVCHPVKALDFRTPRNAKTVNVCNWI
Data set [2] is filed under the species Homo sapiens. The data set can be described thus: Inhibition of adrenergic alpha2 receptor (unknown origin) at 1 uM relative to control.
The target of data set [3] is T1, 5-hydroxytryptamine receptor 1A (Homo sapiens) (UniProt P08908).
T1 sequence (whole entry): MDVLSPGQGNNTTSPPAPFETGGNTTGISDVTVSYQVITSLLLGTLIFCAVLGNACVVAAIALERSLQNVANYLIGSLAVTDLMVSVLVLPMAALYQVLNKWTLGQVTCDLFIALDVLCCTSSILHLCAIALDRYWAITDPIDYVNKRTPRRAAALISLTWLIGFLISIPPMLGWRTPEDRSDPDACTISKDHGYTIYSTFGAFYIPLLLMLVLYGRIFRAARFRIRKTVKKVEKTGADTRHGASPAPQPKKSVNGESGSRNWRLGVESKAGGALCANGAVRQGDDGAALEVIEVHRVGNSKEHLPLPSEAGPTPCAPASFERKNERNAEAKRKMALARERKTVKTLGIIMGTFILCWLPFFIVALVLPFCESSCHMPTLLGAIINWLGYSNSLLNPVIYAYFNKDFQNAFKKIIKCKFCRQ
The data set can be described thus: Inhibition of 5HT1A receptor (unknown origin) at 1 uM relative to control.

Data set [4] is filed under the species Homo sapiens. The data set can be described thus: Inhibition of sigma 2 receptor (unknown origin) at 1 uM relative to control.
Data set [5] in a line: Toxicity in sc dosed ICR mouse assessed as mortality after 24 hrs. Type of data set: organism-based. The conditions noted are these: in vivo.
Data set [6] deals with Sodium-dependent serotonin transporter (Homo sapiens) (UniProt P31645). The data set can be described thus: Inhibition of 5-HT transporter (unknown origin) at 1 uM relative to control.
Sequence of Sodium-dependent serotonin transporter (Homo sapiens) (P31645 whole entry, looked up): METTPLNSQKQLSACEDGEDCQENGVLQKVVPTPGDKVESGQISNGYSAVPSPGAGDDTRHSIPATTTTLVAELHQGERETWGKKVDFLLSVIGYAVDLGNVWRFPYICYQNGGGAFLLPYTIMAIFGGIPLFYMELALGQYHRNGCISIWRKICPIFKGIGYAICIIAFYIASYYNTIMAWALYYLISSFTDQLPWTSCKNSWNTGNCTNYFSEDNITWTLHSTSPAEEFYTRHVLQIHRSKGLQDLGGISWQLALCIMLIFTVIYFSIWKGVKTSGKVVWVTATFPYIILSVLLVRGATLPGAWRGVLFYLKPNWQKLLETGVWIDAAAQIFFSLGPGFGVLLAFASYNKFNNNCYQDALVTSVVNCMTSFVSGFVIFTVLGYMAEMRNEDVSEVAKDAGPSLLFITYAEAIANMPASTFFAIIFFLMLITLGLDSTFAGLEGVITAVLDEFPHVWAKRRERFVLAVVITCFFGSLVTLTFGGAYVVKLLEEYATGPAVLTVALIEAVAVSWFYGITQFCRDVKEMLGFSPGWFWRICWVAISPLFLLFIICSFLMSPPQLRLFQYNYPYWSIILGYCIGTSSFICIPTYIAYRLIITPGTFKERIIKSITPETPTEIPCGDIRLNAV
The species entered for data set [7] is Homo sapiens. The data set can be described thus: Inhibition of NMDA receptor (unknown origin) at 1 uM relative to control.
Data set [8] addresses Cannabinoid receptor 2 (Homo sapiens) (UniProt P34972). The data set can be described thus: Inhibition of CB2 receptor (unknown origin) at 1 uM relative to control.
The species named for data set [9] is Homo sapiens. The data set can be described thus: Inhibition of adrenergic alpha1 receptor (unknown origin) at 1 uM relative to control.
Data set [10] deals with 5-hydroxytryptamine receptor 2A (Homo sapiens) (UniProt P28223). The data set can be described thus: Inhibition of 5HT2A receptor (unknown origin) at 1 uM relative to control.
Sequence of 5-hydroxytryptamine receptor 2A (Homo sapiens) (P28223 whole entry): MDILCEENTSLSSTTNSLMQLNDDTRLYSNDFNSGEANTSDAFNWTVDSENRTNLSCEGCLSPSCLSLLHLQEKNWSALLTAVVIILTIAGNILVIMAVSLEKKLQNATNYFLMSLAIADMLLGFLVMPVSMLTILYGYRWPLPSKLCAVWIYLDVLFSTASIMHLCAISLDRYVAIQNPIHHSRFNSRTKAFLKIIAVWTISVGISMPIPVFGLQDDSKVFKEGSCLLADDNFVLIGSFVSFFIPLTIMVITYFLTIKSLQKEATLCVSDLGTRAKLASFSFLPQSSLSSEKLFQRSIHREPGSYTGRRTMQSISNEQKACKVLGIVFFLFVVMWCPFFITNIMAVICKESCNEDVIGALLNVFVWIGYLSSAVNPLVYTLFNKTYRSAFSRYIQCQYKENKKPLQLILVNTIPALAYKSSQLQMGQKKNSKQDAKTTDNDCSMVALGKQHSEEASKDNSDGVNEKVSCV
Data set [11] deals with Mus musculus. The data set can be described thus: Antiallodynic activity against formalin-induced nociceptive behavior in ICR mouse assessed as licking/biting time at 50 mg/kg, sc pre-treated for 30 mins followed by formalin-stimulation and measured up to 5 mins. The note with it: time min <=35. The data set is classed as functional. In outline:
(§1)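 Male/female unspecified ICR mice (n=10 per group) given test compound s.c. or vehicle 30% PEG 400 (4 mL/kg) 30 min before intraplantar injection of 100 µL 5% formalin (1.85% formaldehyde) into right hind paw; time spent licking/biting recorded 0-5 min (phase I) and 15-45 min (phase II); antinociception % = (LT vehicle − LT drug)/LT vehicle × 100; mean ± SEM.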

For data set [12], the target named is Cannabinoid receptor 1 (Homo sapiens) (UniProt P21554). The data set can be described thus: Inhibition of CB1 receptor (unknown origin) at 1 uM relative to control.
Sequence of Cannabinoid receptor 1 (Homo sapiens) (P21554 whole entry): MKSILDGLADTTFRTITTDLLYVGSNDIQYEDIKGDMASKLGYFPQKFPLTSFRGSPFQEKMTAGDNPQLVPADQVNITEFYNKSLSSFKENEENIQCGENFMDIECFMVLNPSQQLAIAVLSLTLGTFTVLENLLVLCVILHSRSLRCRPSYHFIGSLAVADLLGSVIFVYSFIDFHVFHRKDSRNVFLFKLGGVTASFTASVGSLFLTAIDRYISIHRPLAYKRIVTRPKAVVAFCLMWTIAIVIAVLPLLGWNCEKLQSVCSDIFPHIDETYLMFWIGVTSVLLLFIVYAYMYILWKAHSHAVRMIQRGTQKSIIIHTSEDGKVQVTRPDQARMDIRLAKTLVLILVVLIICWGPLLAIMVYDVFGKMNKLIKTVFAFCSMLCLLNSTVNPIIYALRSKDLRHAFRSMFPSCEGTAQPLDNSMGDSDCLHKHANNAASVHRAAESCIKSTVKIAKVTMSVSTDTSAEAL
The target in data set [13] is Sodium-dependent noradrenaline transporter (Homo sapiens) (UniProt P23975). The data set can be described thus: Inhibition of noradrenaline transporter (unknown origin) at 1 uM relative to control.
Sequence of Sodium-dependent noradrenaline transporter (Homo sapiens) (P23975 whole entry): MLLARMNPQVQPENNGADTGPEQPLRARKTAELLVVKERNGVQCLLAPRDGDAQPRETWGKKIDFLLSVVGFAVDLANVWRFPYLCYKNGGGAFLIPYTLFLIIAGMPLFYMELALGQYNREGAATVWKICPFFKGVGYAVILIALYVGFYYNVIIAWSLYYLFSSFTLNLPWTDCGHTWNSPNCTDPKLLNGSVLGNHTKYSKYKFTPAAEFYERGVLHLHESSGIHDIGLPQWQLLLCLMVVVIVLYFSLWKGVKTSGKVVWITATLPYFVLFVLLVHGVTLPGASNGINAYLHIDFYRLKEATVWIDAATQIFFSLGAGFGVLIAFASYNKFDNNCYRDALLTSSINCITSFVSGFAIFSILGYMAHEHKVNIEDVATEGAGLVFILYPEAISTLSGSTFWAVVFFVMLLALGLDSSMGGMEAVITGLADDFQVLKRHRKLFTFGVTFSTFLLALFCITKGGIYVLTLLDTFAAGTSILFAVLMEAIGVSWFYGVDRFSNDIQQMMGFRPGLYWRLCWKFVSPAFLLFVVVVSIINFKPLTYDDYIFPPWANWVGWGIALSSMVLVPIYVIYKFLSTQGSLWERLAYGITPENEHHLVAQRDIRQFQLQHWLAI
Data set [14] deals with Mus musculus. The data set can be described thus: Antiallodynic activity against formalin-induced nociceptive behavior in ICR mouse assessed as licking/biting time at 50 mg/kg, sc pre-treated for 30 mins followed by formalin-stimulation and measured up to 15 to 30 mins. Type of data set: functional. The conditions noted are these: time min <=45. An outline of the steps:
as §1

The target of data set [15] is Histamine H3 receptor (Homo sapiens) (UniProt Q9Y5N1). The data set can be described thus: Inhibition of histamine H3 receptor (unknown origin) at 1 uM relative to control.
Sequence of Histamine H3 receptor (Homo sapiens) (Q9Y5N1 whole entry): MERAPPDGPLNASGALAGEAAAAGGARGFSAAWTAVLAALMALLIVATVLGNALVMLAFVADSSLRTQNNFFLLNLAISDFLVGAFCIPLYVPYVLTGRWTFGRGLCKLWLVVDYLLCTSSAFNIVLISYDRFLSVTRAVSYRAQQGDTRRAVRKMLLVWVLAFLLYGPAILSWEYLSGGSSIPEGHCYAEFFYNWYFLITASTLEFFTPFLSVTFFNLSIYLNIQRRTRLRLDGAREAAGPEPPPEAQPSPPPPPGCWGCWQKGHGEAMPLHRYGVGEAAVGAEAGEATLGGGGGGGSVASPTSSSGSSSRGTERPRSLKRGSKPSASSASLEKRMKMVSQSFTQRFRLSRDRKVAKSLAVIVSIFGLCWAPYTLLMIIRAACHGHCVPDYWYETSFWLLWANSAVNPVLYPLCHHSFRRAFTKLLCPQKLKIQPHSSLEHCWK
Data set [16] can be described thus: Therapeutic index, ratio of LD50 for toxicity in ICR mouse to ED50 for antiallodynic activity against formalin-induced nociceptive behavior in ICR mouse. The conditions noted are these: read-out: Ratio LD50/ED50. An outline of the steps: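 TI = LD50/ED50: LD50 from s.c. acute toxicity in mice, ED50 from phase II of formalin test (s.c. dosing 30 min before formalin, 12.5–100 mg/kg).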

Data set [17] relates to Rattus norvegicus. The data set can be described thus: Antinociceptive activity in CCI-induced Sprague-Dawley rat model of neuropathic pain assessed as paw withdrawal latency at 50 mg/kg, sc after 15 days. The conditions noted are these: time 15.0 day. The data set is classed as functional, organism-based.
Data set [18] relates to Mus musculus. The data set can be described thus: Antiallodynic activity against formalin-induced nociceptive behavior in ICR mouse assessed as licking/biting time at 12.5 mg/kg, sc pre-treated for 30 mins followed by formalin-stimulation and measured up to 15 to 30 mins. Type of data set: functional. The note with it: time min <=45. In outline:
as §1

Data set [19] relates to Rattus norvegicus. The data set can be described thus: Antinociceptive activity in CCI-induced sc dosed Sprague-Dawley rat model of neuropathic pain assessed as paw withdrawal latency after 15 days. The data set is classed as functional. The note with it: 360 h, time 15 day.
For data set [20], the system named is Mus musculus. The data set can be described thus: Antiallodynic activity against formalin-induced nociceptive behavior in ICR mouse assessed as licking/biting time at 100 mg/kg, sc pre-treated for 30 mins followed by formalin-stimulation and measured up to 15 to 30 mins. The data set is classed as functional. The conditions noted are these: time min <=45. An outline of the steps:
as §1

The subject of data set [21] is Mus musculus. The data set can be described thus: Antiallodynic activity against formalin-induced nociceptive behavior in sc dosed ICR mouse assessed as licking/biting time pre-treated for 30 mins followed by formalin-stimulation and measured up to 15 to 30 mins. The data set is classed as functional. The conditions noted are these: dose 12.5-100 mg/kg, time min <=45. In outline: as §1

The subject of data set [22] is Mus musculus. The data set can be described thus: Antiallodynic activity against formalin-induced nociceptive behavior in ICR mouse assessed as licking/biting time at 25 mg/kg, sc pre-treated for 30 mins followed by formalin-stimulation and measured up to 15 to 30 mins. The data set is classed as functional. The conditions noted are these: time min <=45. An outline of the steps: as §1

Active and inactive are the calls of the source. The calls are words filed in the database; no cut-off is given here.

Sequence of Sigma non-opioid intracellular receptor 1 (Q60492 whole entry): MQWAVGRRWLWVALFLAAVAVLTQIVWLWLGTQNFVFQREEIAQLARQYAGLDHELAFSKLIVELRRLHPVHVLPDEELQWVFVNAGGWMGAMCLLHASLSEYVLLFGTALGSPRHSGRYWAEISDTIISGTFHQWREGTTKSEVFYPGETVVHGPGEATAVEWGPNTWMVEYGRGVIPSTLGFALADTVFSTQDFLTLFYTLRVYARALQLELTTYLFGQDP
Sequence of Cannabinoid receptor 2 (Homo sapiens) (P34972 whole entry): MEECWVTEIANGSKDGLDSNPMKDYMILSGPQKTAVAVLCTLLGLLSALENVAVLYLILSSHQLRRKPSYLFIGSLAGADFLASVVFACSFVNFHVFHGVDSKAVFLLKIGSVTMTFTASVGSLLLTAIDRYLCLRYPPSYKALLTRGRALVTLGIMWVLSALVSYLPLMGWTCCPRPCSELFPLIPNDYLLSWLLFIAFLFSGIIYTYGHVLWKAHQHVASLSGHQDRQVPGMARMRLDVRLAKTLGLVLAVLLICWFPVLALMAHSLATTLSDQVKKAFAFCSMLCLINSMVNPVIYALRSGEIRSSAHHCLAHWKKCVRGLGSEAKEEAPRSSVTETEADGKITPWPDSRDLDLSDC

Regarding `CCC(=O)N(CCN1CCC(Cc2ccccc2)CC1)c1ccccn1`, the Ki (as a rule, the equilibrium dissociation constant of an inhibitor or competing ligand from its target) in data set [1] is 402 nM.
Still for that read-out and setting: as for `CCC(=O)N(CCN1CCC(Cc2ccc(F)cc2)CC1)c1ccc(C)cc1`, the figure is 2.4 nM; as for `CCC(=O)N(CCN1CCC(CCc2ccccc2)CC1)c1ccc(OC)cc1`, 372 nM; as for `CCC(=O)N(CCc1ccccc1)CCN1CCC(Cc2ccccc2)CC1`, 269 nM.
Consider `CCC(=O)N(CCN1CCC(Cc2ccccc2)CC1)c1cc(F)c(F)c(F)c1`, for which the Ki in data set [1] amounted to 573 nM.
In [1], `CCC(=O)N(CCN1CCC(c2ccccc2)CC1)c1ccc(OC)cc1` displayed a Ki of 39 nM.
In data set [1], `CCC(=O)N(CCN1CCC(Cc2ccccc2)CC1)C(C)c1ccccc1` (configuration not stated) came in with a Ki of 17.4 nM.
In [1], `CCC(=O)N(CCN1CCC(Cc2ccccc2)CC1)c1ccc(OC)cc1` gave a Ki of 1.5 nM.
Same read-out and setting: as for `CCC(=O)N(CCN1CCC(Cc2ccccc2)CC1)c1ccc(C)cc1`, the figure is 1.6 nM.
Regarding `CCC(=O)N(CCN1CCC(Cc2ccccc2)CC1)c1cccc(C(F)(F)F)n1`, in data set [1], the Ki stood at 835 nM.
At Mu-type opioid receptor, `C[C@@H]1[C@@H]2Cc3ccc(O)cc3[C@]1(C)CCN2CCc1ccccc1` returned a Ki of 0.2 nM.
In data set [1], `CCC(=O)N(CCN1CCC(Cc2ccc(C)cc2)CC1)c1ccc(OC)cc1` came in with a Ki of 35 nM.
In [1], `CCC(=O)N(CCN1CCC(CCCc2ccccc2)CC1)c1ccc(OC)cc1` displayed a Ki of 893 nM.
The same measure, in the same setting: as for `CCC(=O)N(CCN1CCC(Cc2ccccc2)CC1)Cc1ccccc1`, the figure is 18.7 nM.
For `CCC(=O)N(CCN1CCC(Cc2ccc(F)cc2)CC1)c1ccc(F)cc1`, the inhibition – broadly, the percentage by which the read-out fell short of the control – in the data set filed under Homo sapiens [2] was 32.3%; in data set [3] it was 23%; in the data set listed under Homo sapiens [4], 31.8%; in [6], 44.6%; in the data set listed under Homo sapiens [7], 20.5%; in [8] it was 19.9%. Further, the inhibition was 39.9% in the data set listed under Homo sapiens [9]; 34.4% in data set [10]; 17.4% in [12]; 28.8% in data set [13]; 9.75% in data set [15]. The molecule further had a Ki in data set [1] of 1.3 nM. In addition, the LD50 (in general, the dose expected to kill half of the subjects tested) at 24 h in data set [5] worked out at 416 mg/kg. Also, the figures for the Time in the data set on Mus musculus [11] and with Mus musculus [14] were 36 s and 110 s, respectively.
With `Cc1cc(OCCN2CCOCC2)nn1-c1ccc2ccccc2c1`, the LD50 at 24 h in data set [5] amounted to 357 mg/kg. In addition, in [16], the selectivity ratio came to 12. In addition, the result in the data set with Rattus norvegicus [17] and in the data set on Mus musculus [11] was Active. In addition, the Time in the data set on Mus musculus [14] was determined as 273 s.
In data set [1], `CCC(=O)N(CCCCCN1CCC(Cc2ccccc2)CC1)c1ccc(OC)cc1` displayed a Ki of 42 nM.
The molecule `CCC(=O)N(CCN1CCC(Cc2ccc(C)cc2)CC1)c1ccc(F)cc1` displayed a Ki in data set [1] of 47 nM.
As to `CCC(=O)N(CCCCN1CCC(Cc2ccccc2)CC1)c1ccc(OC)cc1`, in data set [1], the Ki is 18 nM.
In turn, `CCC(=O)N(CCCN1CCC(Cc2ccccc2)CC1)c1ccc(OC)cc1` returned a Ki in [1] of 2.2 nM.
In the case of `C[C@H]1[C@H]2Cc3ccc(O)cc3[C@@]1(C)CCN2CCc1ccccc1`, the affinity on Mu-type opioid receptor, expressed as Ki, was 55 nM.
As for `CCC(=O)N(CCN1CCC(Cc2ccc(F)cc2)CC1)c1ccc(OC)cc1`, the inhibition in the data set listed under Homo sapiens [2] is 45.9%; in [3] it was 45.2%; in the data set listed under Homo sapiens [4], 29.1%; in [6], 10.9%; in the data set listed under Homo sapiens [7], 14.3%; in data set [8], 32.6%. Also, the inhibition in the data set listed under Homo sapiens [9] came out at 24.7%; in data set [10], 43.6%; in data set [12] it was 20.8%; in data set [13] it was 18.5%; in [15], 34.6%. Besides, the Time with Mus musculus [18] amounted to 201 s; with Mus musculus [20], 41 s; in the data set on Mus musculus [11], 21 s; with Mus musculus [22] it was 108 s; in the data set on Mus musculus [14] it was 63 s. In addition, in data set [1], affinity was put at a Ki of 1.86 nM. For the same molecule, in data set [5], the LD50 at 24 h turned out to be 397 mg/kg. The ED50 – broadly, the dose that gives a 50% effect, or the effect in half of the subjects – was 44.1 mg/kg in the data set on Rattus norvegicus [19] and 15.1 mg/kg in the data set with Mus musculus [21]. In addition, the Activity entry in the data set on Mus musculus [21] is “Dose-dependent effect”.
Turning to `CCC(=O)N(CCN1CCC(Cc2ccccc2)CC1)c1ncccc1F`, the affinity in [1], expressed as Ki, was 506 nM.
For `CCC(=O)N(CCN1CCC(Cc2ccc(C)cc2)CC1)c1ccc(C)cc1`, in data set [1], the Ki is 29 nM.

The record behind these values is ChEMBL document CHEMBL4765270, “Piperidine propionamide as a scaffold for potent sigma-1 receptor antagonists and mu opioid receptor agonists for treating neuropathic pain” (Eur J Med Chem, 2020).
